Changes are numbered by the printed parent chain. Active and inactive are the calls of the source. The rule behind the calls is not given here.
Assays:
[1] = molecular target: T1, Retinoic acid receptor RXR-alpha (Homo sapiens, UniProt P19793); assay: Antagonist activity against Myc-tagged RXRalpha ligand binding domain (unknown origin) expressed in human HEK293T cells assessed as inhibition of 9-cis-RA-induced receptor transactivation after 18 hrs by luciferase reporter gene based mammalian one-hybrid assay; type: cell-based, HEK-293T
T1 sequence (P19793 whole entry): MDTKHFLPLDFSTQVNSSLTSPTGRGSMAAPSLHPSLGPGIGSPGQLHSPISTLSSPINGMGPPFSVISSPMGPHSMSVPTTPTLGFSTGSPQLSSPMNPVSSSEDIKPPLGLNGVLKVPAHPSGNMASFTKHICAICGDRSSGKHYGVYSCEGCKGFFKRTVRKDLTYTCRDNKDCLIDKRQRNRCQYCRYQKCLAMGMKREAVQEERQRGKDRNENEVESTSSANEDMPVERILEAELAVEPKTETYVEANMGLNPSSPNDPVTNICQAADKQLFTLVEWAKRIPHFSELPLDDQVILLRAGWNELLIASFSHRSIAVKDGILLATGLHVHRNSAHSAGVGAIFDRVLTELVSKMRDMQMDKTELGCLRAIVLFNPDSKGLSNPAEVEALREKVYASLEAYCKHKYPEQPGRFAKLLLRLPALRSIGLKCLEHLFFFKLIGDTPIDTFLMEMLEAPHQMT
Procedure, shortened: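 HEK293T cells co-transfected with pG5-Luc and pBind-RXRα-LBD. […] Luciferase reporter activity measured. Mean ± SD.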

[2] = molecular target: T2, Retinoic acid receptor RXR-alpha (Homo sapiens) (UniProt P19793); assay: Antagonist activity against RXRalpha in TNFalpha-stimulated human PC3 cells assessed as inhibition of AKT phosphorylation at 5 and 10 uM pre-treated for 24 hrs before TNFalpha addition by Western blotting method; type: cell-based; details: PC-3
T2 sequence (whole entry): T1 sequence (P19793 whole entry)

[3] = molecular target: T2, Retinoic acid receptor RXR-alpha (Homo sapiens); assay: Antagonist activity against RXRalpha in human colon cancer cells assessed as inhibition of AKT phosphorylation at 5 and 10 uM after 24 hrs by Western blotting method; type: cell-based; details: Cancer cell lines
[4] = test system: T3, Retinoic acid receptor RXR-alpha (Homo sapiens), P19793 [V298S]; assay: Antagonist activity against RXRalpha V298S mutant (unknown origin) expressed in human HEK293T cells assessed as inhibition of 9-cis-RA-induced receptor transactivation at 1 to 10 uM after 18 hrs by luciferase reporter gene based mammalian one-hybrid assay; type: cell-based; details: HEK-293T
T3 sequence (whole entry): T1 sequence (P19793 whole entry) with V298S
Procedure, shortened: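 HEK-293T cells co-transfected with pG5-Luc and an RXRα mutant vector (V298S as pBind fusion; A272W, C432W LBP mutants). […] Luciferase read-out. Mean ± SD.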

[5] = molecular target: T4, Retinoic acid receptor RXR-beta (Homo sapiens) (UniProt P28702); assay: Antagonist activity against RXRbeta ligand binding domain (unknown origin) expressed in human HEK293T cells assessed as inhibition of 9-cis-RA-induced receptor transactivation at 2 and 10 uM after 18 hrs by luciferase reporter gene based mammalian one-hybrid assay; type: cell-based; details: HEK-293T
T4 sequence (whole entry): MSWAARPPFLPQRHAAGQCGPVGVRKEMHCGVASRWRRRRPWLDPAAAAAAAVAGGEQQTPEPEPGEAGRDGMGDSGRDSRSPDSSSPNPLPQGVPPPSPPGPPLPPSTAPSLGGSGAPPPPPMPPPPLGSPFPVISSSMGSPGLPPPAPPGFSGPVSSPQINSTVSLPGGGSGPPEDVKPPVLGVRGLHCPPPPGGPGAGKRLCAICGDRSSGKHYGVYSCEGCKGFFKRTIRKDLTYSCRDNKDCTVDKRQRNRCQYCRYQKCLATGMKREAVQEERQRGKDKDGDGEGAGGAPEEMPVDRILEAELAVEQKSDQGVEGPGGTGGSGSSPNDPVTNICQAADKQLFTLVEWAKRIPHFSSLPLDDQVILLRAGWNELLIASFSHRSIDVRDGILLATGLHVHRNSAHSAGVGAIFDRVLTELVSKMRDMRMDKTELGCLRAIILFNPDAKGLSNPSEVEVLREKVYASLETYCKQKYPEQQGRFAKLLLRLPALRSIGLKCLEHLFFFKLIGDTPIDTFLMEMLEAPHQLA

[6] = molecular target: Nuclear receptor subfamily 4immunitygroup A member 1 (Homo sapiens) (UniProt P22736); assay: Antagonist activity against Nur77 ligand binding domain (unknown origin) expressed in human MCF7 cells assessed as inhibition of all-trans-RA-induced receptor transactivation at 10 uM after 18 hrs by luciferase reporter gene based mammalian one-hybrid assay; type: cell-based
Sequence of Nuclear receptor subfamily 4immunitygroup A member 1 (Homo sapiens) (P22736 whole entry, the tested form may be a part): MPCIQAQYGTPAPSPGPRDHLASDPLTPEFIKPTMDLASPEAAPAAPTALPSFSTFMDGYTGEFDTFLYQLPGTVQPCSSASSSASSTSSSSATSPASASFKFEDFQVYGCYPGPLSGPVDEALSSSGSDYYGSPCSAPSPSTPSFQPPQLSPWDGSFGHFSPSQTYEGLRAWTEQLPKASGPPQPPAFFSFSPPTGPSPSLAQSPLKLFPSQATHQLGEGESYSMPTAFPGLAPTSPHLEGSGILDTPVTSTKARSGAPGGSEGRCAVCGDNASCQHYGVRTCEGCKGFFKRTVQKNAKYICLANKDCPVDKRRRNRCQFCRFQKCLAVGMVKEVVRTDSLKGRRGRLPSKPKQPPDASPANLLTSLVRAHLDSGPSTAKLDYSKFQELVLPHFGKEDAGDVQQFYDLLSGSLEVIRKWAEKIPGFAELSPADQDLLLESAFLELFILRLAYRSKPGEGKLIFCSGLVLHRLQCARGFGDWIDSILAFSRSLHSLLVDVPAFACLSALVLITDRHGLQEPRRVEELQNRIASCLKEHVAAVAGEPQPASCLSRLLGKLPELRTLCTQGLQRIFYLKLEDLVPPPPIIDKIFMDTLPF
Procedure, shortened: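 MCF-7 cells co-transfected with pG5-Luc and the pBind-LBD fusion: Nur77, RARγ or ER. Agonists were all-trans-RA 10⁻⁷ M for RARγ and Nur77, and propyl pyrazole triol 10 μM for ER. Compound at 10 μM for 18 h. Dual-luciferase read-out normalized to Renilla. Mean ± SD.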

A549 = assay: Induction of apoptosis in TNFalpha-stimulated human A549 cells assessed as PARP cleavage at 5 and 10 uM pre-treated for 24 hrs before TNFalpha addition by immunoblotting method; type: functional, cell-based
Procedure, shortened: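 A549 or HepG2 cells were treated with compound for 24 h, with or without subsequent TNFα (20 ng/mL) for 30 min. Lysates were immunoblotted for PARP cleavage as the apoptosis marker. One of three to five similar experiments shown.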

IC50 [1]: 2.45 µM
inhibition [2]: Active
inhibition [3]: Active
inhibition [4]: inactive
inhibition [5]: Active
inhibition [6]: inactive
SMILES: Cc1cc(=O)oc2c(/C=N/NC(=O)CSc3nc4ccccc4s3)c(O)ccc12
Activity (A549): Active

— ChEMBL document CHEMBL3352174, “Identification of a New RXRα Antagonist Targeting the Coregulator-Binding Site” (ACS Med Chem Lett, 2014)
